Reference: ChEMBL document CHEMBL1955865, “Synthesis of novel spirooxindole derivatives by one pot multicomponent reaction and their antimicrobial activity” (2012)
Values after ≈ are worked out from the molar mass of the structure shown.

Legend:
[1] = Antifungal activity against Malassezia pachydermatis at 1000 ug/disc after 48 hrs by disc diffusion assay; assay type: functional
How it was run: (§1)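 Fungal disc diffusion with inoculum from SDA spores (filamentous) or SDB culture (yeast). Test cultures were swabbed on agar, and discs at 1000 µg/disc were left 30 min at room temperature, with a solvent negative control. Plates were incubated 48 h at 27 °C. Zone of inhibition was measured in mm, and the experiment was repeated twice.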

Candida albicans [2] = assay: Antifungal activity against Candida albicans MTCC 227 at 1000 ug/disc after 48 hrs by disc diffusion assay; assay type: functional; conditions: MTCC 227, 48 h, read-out: IZ; how it was run: as §1
Botrytis cinerea [3] = assay: Antifungal activity against Botrytis cinerea at 1000 ug/disc after 48 hrs by disc diffusion assay; assay type: functional; conditions: read-out: IZ; how it was run: as §1
Staphylococcus aureus [4] = assay: Antibacterial activity against Staphylococcus aureus MTCC 96 after 24 hrs by twofold serial dilution method; assay type: functional; conditions: MTCC 96, 24 h
How it was run: (§2)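 Bacteria grown in Mueller Hinton broth for 24 h at 37 °C and diluted to about 10^4 CFU/ml. Compound in 2% DMSO was serially diluted two-fold (1000 to 15.62 µg/ml) in medium in 96-well plates and inoculated. Plates were incubated 24 h at 37 °C. 5 µl of broth was spotted onto MHA, and MIC was taken as the lowest concentration with no visible growth on agar.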

Staphylococcus aureus [5] = assay: Antibacterial activity against methicillin-resistant Staphylococcus aureus after 24 hrs by twofold serial dilution method; assay type: functional
How it was run: (§3)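 Broth microdilution in MHB following the standard bacterial reference method. Compound was dissolved in DMSO (2%) and serially diluted two-fold from 1000 to 15.62 µg/ml in 96-well plates, with an inoculum of about 10^4 CFU/ml. Streptomycin and ciprofloxacin were positive controls. After 24 h at 37 °C, 5 µl of broth was subcultured on MHA. MIC was the lowest concentration without visible growth on agar.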

Micrococcus luteus [6] = assay: Antibacterial activity against Micrococcus luteus after 24 hrs by twofold serial dilution method; assay type: functional; how it was run: as §2
Klebsiella aerogenes [7] = assay: Antibacterial activity against Enterobacter aerogenes MTCC 111 after 24 hrs by twofold serial dilution method; assay type: functional; conditions: MTCC 111, 24 h; how it was run: as §2
Proteus vulgaris [8] = assay: Antibacterial activity against Proteus vulgaris MTCC 1771 after 24 hrs by twofold serial dilution method; assay type: functional; conditions: MTCC 1771, 24 h; how it was run: as §2
Klebsiella pneumoniae [9] = assay: Antibacterial activity against Klebsiella pneumoniae MTCC 109 after 24 hrs by twofold serial dilution method; assay type: functional; conditions: MTCC 109, 24 h; how it was run: as §2
Salmonella typhimurium [10] = assay: Antibacterial activity against Salmonella Typhimurium MTCC 1251 after 24 hrs by two-fold serial dilution method; assay type: functional, Salmonella enterica subsp. enterica serovar Typhimurium; conditions: Salmonella enterica, MTCC 1251, 24 h; how it was run: as §2
[11] = system: Salmonella enterica subsp. enterica serovar Paratyphi B; assay: Antibacterial activity against Salmonella paratyphi B after 24 hrs by twofold serial dilution method; assay type: functional; how it was run: as §3
[12] = Antifungal activity against Malassezia pachydermatis after 48 to 72 hrs by twofold serial dilution method; assay type: functional
How it was run: (§4)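 Broth two-fold serial dilution, 1000 to 15.62 µg/ml, with compound dissolved in 2% DMSO, in 96-well plates. Filamentous fungal spores came from 10-day SDA slants at 28 °C, and yeast from SDB grown 48 h at 28 °C. Incubation was 48-72 h at 28 °C. MIC was the lowest concentration with no visible fungal growth.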

Candida albicans [13] = assay: Antifungal activity against Candida albicans MTCC 227 after 48 to 72 hrs by twofold serial dilution method; assay type: functional; how it was run: as §4
Botrytis cinerea [14] = assay: Antifungal activity against Botrytis cinerea after 48 to 72 hrs by twofold serial dilution method; assay type: functional; how it was run: as §4
Staphylococcus aureus [15] = assay: Antibacterial activity against Staphylococcus aureus MTCC 96 at 1000 ug/disc after 24 hrs by disc diffusion assay; assay type: functional; conditions: MTCC 96, 24 h, read-out: IZ
How it was run: (§5)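 Disc diffusion on Mueller Hinton agar. Cultures (about 10^4 CFU/ml) were swabbed on and dried 10 min. Discs loaded at 1000 µg/disc were left 30 min at room temperature for diffusion, with a solvent negative control. Plates were incubated 24 h at 37 °C. Inhibition zones were measured in mm, and the experiment was done twice.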

Staphylococcus aureus [16] = assay: Antibacterial activity against methicillin-resistant Staphylococcus aureus at 1000 ug/disc after 24 hrs by disc diffusion assay; assay type: functional; conditions: read-out: IZ
How it was run: (§6)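 Disc diffusion on Mueller Hinton agar. Bacteria were grown 24 h at 37 °C in MHB and diluted to about 10^4 CFU/ml, swabbed onto plates and dried 10 min. Discs were loaded at 1000 μg/disc and held 30 min at room temperature for diffusion. Solvent served as negative control. After 24 h at 37 °C, inhibition zones were read in mm; run twice.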

Micrococcus luteus [17] = assay: Antibacterial activity against Micrococcus luteus at 1000 ug/disc after 24 hrs by disc diffusion assay; assay type: functional; conditions: read-out: IZ; how it was run: as §5
Klebsiella aerogenes [18] = assay: Antibacterial activity against Enterobacter aerogenes MTCC 111 at 1000 ug/disc after 24 hrs by disc diffusion assay; assay type: functional; conditions: MTCC 111, 24 h, read-out: IZ; how it was run: as §5
Proteus vulgaris [19] = assay: Antibacterial activity against Proteus vulgaris MTCC 1771 at 1000 ug/disc after 24 hrs by disc diffusion assay; assay type: functional; conditions: MTCC 1771, 24 h, read-out: IZ; how it was run: as §5
Klebsiella pneumoniae [20] = assay: Antibacterial activity against Klebsiella pneumoniae MTCC 109 at 1000 ug/disc after 24 hrs by disc diffusion assay; assay type: functional; conditions: MTCC 109, 24 h, read-out: IZ; how it was run: as §5
Salmonella typhimurium [21] = assay: Antibacterial activity against Salmonella Typhimurium MTCC 1251 at 1000 ug/disc after 24 hrs by disc diffusion assay; assay type: functional, Salmonella enterica subsp. enterica serovar Typhimurium; conditions: Salmonella enterica, MTCC 1251, 24 h; read-out: IZ; how it was run: as §5
[22] = system: Salmonella enterica subsp. enterica serovar Paratyphi B; assay: Antibacterial activity against Salmonella paratyphi B at 1000 ug/disc after 24 hrs by disc diffusion assay; assay type: functional; conditions: read-out: IZ; how it was run: as §6

SMILES	inhibition zone (IZ) [1]	zone of inhibition at 1000 µg/disc (Candida albicans [2])	zone of inhibition at 1000 µg/disc (Botrytis cinerea [3])	MIC (Staphylococcus aureus [4])	MIC (Staphylococcus aureus [5])	MIC (Micrococcus luteus [6])	MIC (Klebsiella aerogenes [7])	MIC (Proteus vulgaris [8])	MIC (Klebsiella pneumoniae [9])	MIC (Salmonella typhimurium [10])	MIC [11]	MIC [12]	MIC (Candida albicans [13])	MIC (Botrytis cinerea [14])	zone of inhibition at 1000 µg/disc (Staphylococcus aureus [15])	zone of inhibition at 1000 µg/disc (Staphylococcus aureus [16])	zone of inhibition at 1000 µg/disc (Micrococcus luteus [17])	zone of inhibition at 1000 µg/disc (Klebsiella aerogenes [18])	zone of inhibition at 1000 µg/disc (Proteus vulgaris [19])	zone of inhibition at 1000 µg/disc (Klebsiella pneumoniae [20])	further results
CN1CC2=C(C(=O)c3ccccc3C2=O)C12C(=O)Nc1ccc(I)cc12 (centres undefined)	14 mm	11 mm	12 mm	62.5 µg/mL (≈ 137 µM)	500 µg/mL (≈ 1100 µM)	15.6 µg/mL (≈ 34.2 µM)	250 µg/mL (≈ 548 µM)	500 µg/mL (≈ 1100 µM)	250 µg/mL (≈ 548 µM)	125 µg/mL (≈ 274 µM)	500 µg/mL (≈ 1100 µM)	125 µg/mL (≈ 274 µM)	250 µg/mL (≈ 548 µM)	250 µg/mL (≈ 548 µM)	16 mm	8 mm	15 mm	12 mm	10 mm	11 mm	zone of inhibition at 1000 µg/disc (Salmonella typhimurium [21]): 14 mm; zone of inhibition at 1000 µg/disc [22]: 7 mm
CCN1C(=O)C2(C3=C(CN2C)C(=O)c2ccccc2C3=O)c2ccccc21 (centres undefined)	11 mm	10 mm	8 mm	15.6 µg/mL (≈ 43.6 µM)	250 µg/mL (≈ 698 µM)	31.2 µg/mL (≈ 87.2 µM)	250 µg/mL (≈ 698 µM)	62.5 µg/mL (≈ 174 µM)	250 µg/mL (≈ 698 µM)	31.2 µg/mL (≈ 87.2 µM)	500 µg/mL (≈ 1400 µM)	250 µg/mL (≈ 698 µM)	500 µg/mL (≈ 1400 µM)	500 µg/mL (≈ 1400 µM)	22 mm	13 mm	18 mm	12 mm	15 mm	12 mm	zone of inhibition at 1000 µg/disc (Salmonella typhimurium [21]): 19 mm; zone of inhibition at 1000 µg/disc [22]: 10 mm
